Measured values from different studies.
Protocols differ between the studies behind these lines.
Organism: Escherichia coli
Read-out: microbial growth

| Compound | test | test system | conditions | MIC |
| --- | --- | --- | --- | --- |
| CC1(C)S[C@@H]2[C@H](NC(=O)[C@H](N)c3ccc(O)cc3)C(=O)N2[C@H]1C(=O)O | broth dilution | – | – | ≤ 0.06 µg/mL |
| Cc1[nH]c(C(=O)Nc2ccc(C(=O)NCC(=O)O)cc2N2CC[C@@H](NC(=O)OC(C)(C)C)C2)c(Cl)c1Cl | broth dilution | ATCC25922 | – | > 32 µg/mL |
| Cc1nn(-c2ccccc2)c2c1C(c1ccc([N+](=O)[O-])cc1)N(C(=O)c1ccncc1)N2 (centres unmarked) | – | MTCC739 | 24 h | 32 µg/mL |
| Cc1[nH]c(C(=O)Nc2ccc(C(=O)NCC(=O)O)cc2N2CCNCC2)c(Cl)c1Cl.Cl | broth dilution | ATCC25922 | – | > 32 µg/mL |
| CC(C)(O/N=C(\C(=O)N[C@@H]1C(=O)N2C(C(=O)[O-])=C(C[n+]3ccccc3)CS[C@H]12)c1csc(N)n1)C(=O)O | broth dilution | ATCC25922 | 20 h | < 0.5 µg/mL |
| COc1cc(Cc2cnc(N)nc2N)cc(OC)c1OC | broth dilution | ATCC25922 | – | 8 µg/mL |
| Cc1[nH]c(C(=O)Nc2ccc(-c3n[nH]c(=O)o3)cc2N2CC[C@H](N)C2)c(Cl)c1Cl.Cl | broth dilution | ATCC25922 | – | 8 µg/mL |
| CC(C)NCC(COc1cccc2ccccc12)OC(=O)C=Cc1ccc(O)c(O)c1 (centres unmarked) | broth dilution | ATCC25922 | – | 64 µg/mL |
| CO/N=C(\C(=O)N[C@@H]1C(=O)N2C(C(=O)[O-])=C(C[N+]3(C)CCCC3)CS[C@H]12)c1csc(N)n1 | broth dilution | – | – | ≤ 0.06 µg/mL |
| Cc1[nH]c(C(=O)Nc2ccc(C(=O)NCC(=O)O)cc2N2CC[C@H](N)C2)c(Cl)c1Cl.Cl | broth dilution | ATCC25922 | – | > 32 µg/mL |
| Cc1ccc(-c2nnc(SCC(C)O)n2-c2ccccc2)cc1 (centres unmarked) | – | – | – | 12500 µg/mL |
| C[C@H]1[C@H](NC(=O)/C(=N\OC(C)(C)C(=O)O)c2csc(N)n2)C(=O)N1S(=O)(=O)O | broth dilution | – | – | ≤ 0.06 µg/mL |
| CN[C@@H]1[C@@H](O[C@H]2O[C@H](CO)[C@@H](N)[C@H](O)[C@H]2O)OC2C[C@@H](N)[C@@H](O[C@H]3[C@H](O)[C@@H](O)[C@H](N)C[C@@H]3N)OC2[C@@H]1O (some centres unmarked) | – | – | 24 h | 2.5 to 5 µM |
| CC1CCC(C(C)C)C(OC(=O)C=Cc2ccc(O)c(O)c2)C1 (centres unmarked) | broth dilution | ATCC25922 | – | 2 µg/mL |
| CC(C)(O/N=C(\C(=O)N[C@@H]1C(=O)N2C(C(=O)[O-])=C(C[n+]3ccccc3)CS[C@H]12)c1csc(N)n1)C(=O)O | broth dilution | – | – | 0.125 µg/mL |
| CC1(C)S[C@@H]2[C@H](NC(=O)[C@H](N)c3ccccc3)C(=O)N2[C@H]1C(=O)O | broth dilution | ATCC25922 | – | 4 µg/mL |
| Cc1nn(-c2ccccc2)c2c1C(c1cncs1)N(C(=O)c1ccncc1)N2 (centres unmarked) | – | MTCC739 | 24 h | 64 µg/mL |
| CC(O)CSc1nnc(-c2cc3c(ccc4ccccc43)o2)n1-c1ccccc1 (centres unmarked) | – | – | – | 16000 µg/mL |
| CC(C)(C)OC(=O)N[C@H]1CCN(c2cc(C(=O)NCC(=O)O)ccc2NC(=O)c2cc(Br)c(Br)[nH]2)C1 | broth dilution | ATCC25922 | – | > 32 µg/mL |
| Cc1nn(-c2ccccc2)c2c1C(c1ccc(O)cc1)N(C(=O)c1ccncc1)N2 (centres unmarked) | – | MTCC739 | 24 h | 16 µg/mL |
